Assays:
Type in all cases: functional
Rattus norvegicus [1] = assay: Antihyperlipidemic activity in Triton WR-1339-induced hyperlipidemic rat assessed as decrease in plasma total cholesterol level at 100 mg/kg, po relative to control; design: scale not given: the % may be the effect or the level left
Method in brief: (§1)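 Triton WR-1339 given to rats to induce hyperlipidemia; oral dosing. Plasma TC, PL, TG in mg/dL; PHLA as […]/h/mL plasma. Mean ± SD of six rats; Triton group compared with control, Triton plus dosed group compared with Triton group.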

Rattus norvegicus [2] = assay: Antihyperlipidemic activity in Triton WR-1339-induced hyperlipidemic rat assessed as decrease in plasma phospholipid level at 100 mg/kg, po relative to control; design: scale not given: the % may be the effect or the level left; method in brief: as §1
Rattus norvegicus [3] = assay: Antihyperlipidemic activity in Triton WR-1339-induced hyperlipidemic rat assessed as decrease in plasma triglyceride level at 100 mg/kg, po relative to control; design: scale not given: the % may be the effect or the level left; method in brief: as §1
Rattus norvegicus [4] = assay: Antihyperlipidemic activity in Triton WR-1339-induced hyperlipidemic rat assessed as increase in PHLA enzyme level at 100 mg/kg, po; method in brief: as §1
Rattus norvegicus [5] = assay: Antihyperlipidemic activity in Triton WR-1339-induced hyperlipidemic rat assessed as increase in LCAT enzyme level at 100 mg/kg, po; method in brief: as §1
Rattus norvegicus [6] = assay: Antihyperlipidemic activity in HFD-induced hyperlipidemic Charles Foster rat assessed as decrease in serum total cholesterol level at 100 mg/kg, po administered for 4 weeks relative to control; design: scale not given: the % may be the effect or the level left
Method in brief: (§2)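 Male Charles Foster rats (200−225 g): high-fat diet 4 weeks, then diet plus daily dosing 4 weeks. Overnight fast, retro-orbital blood in EDTA (3 mg/mL blood), centrifuged to serum. TC, PL, TG in mg/dL; LCAT as nmol cholesterol released/h/L plasma. Mean ± SD; dosed groups compared with high-fat group, P by significance levels.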

Rattus norvegicus [7] = assay: Antihyperlipidemic activity in HFD-induced hyperlipidemic Charles Foster rat assessed as decrease in serum phospholipid level at 100 mg/kg, po administered for 4 weeks relative to control; design: scale not given: the % may be the effect or the level left; method in brief: as §2
Rattus norvegicus [8] = assay: Antihyperlipidemic activity in HFD-induced hyperlipidemic Charles Foster rat assessed as decrease in serum triglyceride level at 100 mg/kg, po administered for 4 weeks relative to control; design: scale not given: the % may be the effect or the level left; method in brief: as §2
Rattus norvegicus [9] = assay: Antihyperlipidemic activity in HFD-induced hyperlipidemic Charles Foster rat assessed as increase in serum LCAT enzyme level at 100 mg/kg, po administered for 4 weeks relative to control; method in brief: as §2
Rattus norvegicus [10] = assay: Antihyperlipidemic activity in HFD-induced hyperlipidemic Charles Foster rat assessed as decrease in plasma VLDL-total cholesterol level at 100 mg/kg, po administered for 4 weeks relative to control; design: scale not given: the % may be the effect or the level left
Method in brief: (§3)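 After 4 weeks high-fat feeding plus 4 weeks daily dosing, overnight fast, retro-orbital blood into EDTA tubes. Serum split into VLDL, LDL and HDL by polyanionic precipitation; each fraction assayed for TC, PL, TG and apoprotein (mg/dL plasma). Pooled data from 6 rats/group, mean ± SD, dosed groups compared with high-fat group.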

Rattus norvegicus [11] = assay: Antihyperlipidemic activity in HFD-induced hyperlipidemic Charles Foster rat assessed as decrease in plasma VLDL-phospholipid level at 100 mg/kg, po administered for 4 weeks relative to control; design: scale not given: the % may be the effect or the level left; method in brief: as §3
Rattus norvegicus [12] = assay: Antihyperlipidemic activity in HFD-induced hyperlipidemic Charles Foster rat assessed as decrease in plasma VLDL-triglyceride level at 100 mg/kg, po administered for 4 weeks relative to control; design: scale not given: the % may be the effect or the level left; method in brief: as §3
Rattus norvegicus [13] = assay: Antihyperlipidemic activity in HFD-induced hyperlipidemic Charles Foster rat assessed as decrease in plasma VLDL-apoprotein level at 100 mg/kg, po administered for 4 weeks relative to control; design: scale not given: the % may be the effect or the level left; method in brief: as §3
Rattus norvegicus [14] = assay: Antihyperlipidemic activity in HFD-induced hyperlipidemic Charles Foster rat assessed as decrease in plasma LDL-total cholesterol level at 100 mg/kg, po administered for 4 weeks relative to control; design: scale not given: the % may be the effect or the level left; method in brief: as §3
Rattus norvegicus [15] = assay: Antihyperlipidemic activity in HFD-induced hyperlipidemic Charles Foster rat assessed as decrease in plasma LDL-phospholipid level at 100 mg/kg, po administered for 4 weeks relative to control; design: scale not given: the % may be the effect or the level left; method in brief: as §3
Rattus norvegicus [16] = assay: Antihyperlipidemic activity in HFD-induced hyperlipidemic Charles Foster rat assessed as decrease in plasma LDL-triglyceride level at 100 mg/kg, po administered for 4 weeks relative to control; design: scale not given: the % may be the effect or the level left; method in brief: as §3
Rattus norvegicus [17] = assay: Antihyperlipidemic activity in HFD-induced hyperlipidemic Charles Foster rat assessed as decrease in plasma LDL-apoprotein level at 100 mg/kg, po administered for 4 weeks relative to control; design: scale not given: the % may be the effect or the level left; method in brief: as §3
Rattus norvegicus [18] = assay: Antihyperlipidemic activity in HFD-induced hyperlipidemic Charles Foster rat assessed as increase in plasma HDL-total cholesterol level at 100 mg/kg, po administered for 4 weeks relative to control; method in brief: as §3
Rattus norvegicus [19] = assay: Antihyperlipidemic activity in HFD-induced hyperlipidemic Charles Foster rat assessed as increase in plasma HDL-phospholipid level at 100 mg/kg, po administered for 4 weeks relative to control; method in brief: as §3
Rattus norvegicus [20] = assay: Antihyperlipidemic activity in HFD-induced hyperlipidemic Charles Foster rat assessed as increase in plasma HDL-triglyceride level at 100 mg/kg, po administered for 4 weeks relative to control; method in brief: as §3
Rattus norvegicus [21] = assay: Antihyperlipidemic activity in HFD-induced hyperlipidemic Charles Foster rat assessed as increase in plasma HDL-apoprotein level at 100 mg/kg, po administered for 4 weeks relative to control; method in brief: as §3
Rattus norvegicus [22] = assay: Antihyperlipidemic activity in HFD-induced hyperlipidemic Charles Foster rat assessed as decrease in liver total cholesterol level at 100 mg/kg, po administered for 4 weeks relative to control; design: scale not given: the % may be the effect or the level left
Method in brief: (§4)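 Adult male Charles Foster rats (200−225 g), high-fat diet 4 weeks, then diet plus daily dosing 4 more weeks; overnight fast, sacrifice, liver washed in cold 0.15 M KCl and held at 4 °C. Lipids extracted from liver homogenate in CHCl3/CH3OH (2:1 v/v), TC, PL and TG read in mg/g; pooled data from 6 rats/group, mean ± SD.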

Rattus norvegicus [23] = assay: Antihyperlipidemic activity in HFD-induced hyperlipidemic Charles Foster rat assessed as decrease in liver phospholipid level at 100 mg/kg, po administered for 4 weeks relative to control; design: scale not given: the % may be the effect or the level left; method in brief: as §4
Rattus norvegicus [24] = assay: Antihyperlipidemic activity in HFD-induced hyperlipidemic Charles Foster rat assessed as decrease in liver triglyceride level at 100 mg/kg, po administered for 4 weeks relative to control; design: scale not given: the % may be the effect or the level left; method in brief: as §4
Rattus norvegicus [25] = assay: Antihyperlipidemic activity in HFD-induced hyperlipidemic Charles Foster rat assessed as reactivation of LPL activity at 100 mg/kg, po administered for 4 weeks relative to control
Method in brief: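 Male Charles Foster rats fed high-fat diet 4 weeks, then diet plus daily dosing 4 weeks. Liver homogenized (10% w/v) in cold 100 mM phosphate buffer pH 7.2; total lipolytic LPL activity read as nmol free fatty acid formed/h/mg protein; pooled data from 6 rats/group, mean ± SD.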

Rattus norvegicus [26] = assay: Antihyperlipidemic activity in HFD-induced hyperlipidemic Charles Foster rat assessed as increase in [I125]-LDL catabolism in plasma membrane of liver at 100 mg/kg/day, po administered for 4 weeks
Method in brief: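 Rats on 8 weeks total of high-fat diet, dosed daily for the last 4 weeks, then sacrificed. Human serum LDL radiolabeled with I125; specific binding to liver plasma membrane preparation measured as receptor-mediated LDL catabolism. Mean ± SD, n = 6.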

Rattus norvegicus [27] = assay: Antihyperlipidemic activity in HFD-induced hyperlipidemic Charles Foster rat assessed as increase in cholic acid excretion in feces at 100 mg/kg/day, po administered for 4 weeks measured after 30 days relative to control
Method in brief: (§5)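 Rats fed high-fat diet 4 weeks, then diet plus daily dosing 4 weeks. Cholic and deoxycholic acid excreted in feces measured; dosed groups compared with high-fat group, control compared with high-fat group.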

Rattus norvegicus [28] = assay: Antihyperlipidemic activity in HFD-induced hyperlipidemic Charles Foster rat assessed as increase in deoxycholic acid excretion in feces at 100 mg/kg/day, po administered for 4 weeks measured after 30 days relative to control; method in brief: as §5

## CCOC(=O)C(C)Oc1ccc(C(c2c(C)n(C)c3ccccc23)c2c(C)n(C)c3ccccc23)cc1 (stereo not drawn)
Rattus norvegicus [1]
  Activity: 10%
Rattus norvegicus [2]
  Activity: 10%
Rattus norvegicus [3]
  Activity: 6%

## Cc1ccc(C)c(OCCCC(C)(C)C(=O)O)c1 [GEMFIBROZIL]
Rattus norvegicus [1]
  Activity: 33%
Rattus norvegicus [2]
  Activity: 35%
Rattus norvegicus [3]
  Activity: 35%
Rattus norvegicus [4]
  percent increase: 27%
Rattus norvegicus [5]
  Activity: 27 nmol/h/mL

## CCOC(=O)C(C)(C)Oc1ccc(C(c2cn(C)c3ccccc23)c2cn(C)c3ccccc23)cc1
Rattus norvegicus [1]
  Activity: 10%
Rattus norvegicus [2]
  Activity: 9%
Rattus norvegicus [3]
  Activity: 5%

## CCOC(=O)COc1ccc(C(c2cn(C)c3ccccc23)c2cn(C)c3ccccc23)cc1
Rattus norvegicus [1]
  Activity: 10%
Rattus norvegicus [2]
  Activity: 12%
Rattus norvegicus [3]
  Activity: 9%

## CCOC(=O)COc1ccc(C(c2c[nH]c3ccccc23)c2c[nH]c3ccccc23)cc1
Rattus norvegicus [1]
  Activity: 12%
Rattus norvegicus [2]
  Activity: 25%
Rattus norvegicus [3]
  Activity: 10%

## CC(C)OC(=O)C(C)(C)Oc1ccc(C(=O)c2ccc(Cl)cc2)cc1 [FENOFIBRATE]
Rattus norvegicus [6]
  Activity: 36%
Rattus norvegicus [7]
  Activity: 34%
Rattus norvegicus [8]
  Activity: 33%
Rattus norvegicus [9]
  Activity: 34%
Rattus norvegicus [10]
  Activity: 28%
Rattus norvegicus [11]
  Activity: 24%
Rattus norvegicus [12]
  Activity: 30%
Rattus norvegicus [13]
  Activity: 35%
Rattus norvegicus [14]
  Activity: 28%
Rattus norvegicus [15]
  Activity: 28%
Rattus norvegicus [16]
  Activity: 27%
Rattus norvegicus [17]
  Activity: 28%
Rattus norvegicus [18]
  Activity: 16%
Rattus norvegicus [19]
  Activity: 15%
Rattus norvegicus [20]
  Activity: 16%
Rattus norvegicus [21]
  Activity: 17%
Rattus norvegicus [22]
  Activity: 37%
Rattus norvegicus [23]
  Activity: 33%
Rattus norvegicus [24]
  Activity: 34%
Rattus norvegicus [25]
  Activity: 26%
Rattus norvegicus [26]
  Activity: 30%
Rattus norvegicus [27]
  Activity: 31%
Rattus norvegicus [28]
  Activity: 33%

## CCOC(=O)COc1ccc(C(c2cn(CC)c3ccccc23)c2cn(CC)c3ccccc23)cc1
Rattus norvegicus [1]
  Activity: 12%
Rattus norvegicus [2]
  Activity: 6%
Rattus norvegicus [3]
  Activity: 10%

## CCOC(=O)C(C)(C)Oc1ccc(C(c2c[nH]c3ccccc23)c2c[nH]c3ccccc23)cc1
Rattus norvegicus [1]
  Activity: 9%
Rattus norvegicus [2]
  Activity: 9%
Rattus norvegicus [3]
  Activity: 6%

## CCOC(=O)CCCOc1ccc(C(c2c[nH]c3ccccc23)c2c[nH]c3ccccc23)cc1
Rattus norvegicus [1]
  Activity: 12%
Rattus norvegicus [2]
  Activity: 15%
Rattus norvegicus [3]
  Activity: 12%

## CCOC(=O)C(C)Oc1ccc(C(c2c(C)[nH]c3ccccc23)c2c(C)[nH]c3ccccc23)cc1 (stereo not drawn)
Rattus norvegicus [1]
  Activity: 9%
Rattus norvegicus [2]
  Activity: 5%
Rattus norvegicus [3]
  Activity: 8%

## CCOC(=O)C(C)Oc1ccc(C(c2cn(C)c3ccccc23)c2cn(C)c3ccccc23)cc1 (stereo not drawn)
Rattus norvegicus [1]
  Activity: 10%
Rattus norvegicus [2]
  Activity: 6%
Rattus norvegicus [3]
  Activity: 8%

## CCOC(=O)C(C)(C)Oc1ccc(C(c2cn(CC)c3ccccc23)c2cn(CC)c3ccccc23)cc1
Rattus norvegicus [1]
  Activity: 11%
Rattus norvegicus [2]
  Activity: 9%
Rattus norvegicus [3]
  Activity: 9%

Source: ChEMBL document CHEMBL2029264, “Indole-based fibrates as potential hypolipidemic and antiobesity agents” (J Med Chem, 2012)
